The source of these data is PubChem BioAssay AID492981 (Johns Hopkins Ion Channel Center, 2010).

Inconclusive results are not listed. Calls of active or inactive are those of the source.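 The calls were made as follows: active = compound whose replicate-averaged normalized fluorescence ratio fell more than 5 SD below the agonist-stimulated control mean; inactive = the rest, inconclusive results apart.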

Chain of Short transient receptor potential channel 6 (Mus musculus) (Q61143 whole entry, looked up): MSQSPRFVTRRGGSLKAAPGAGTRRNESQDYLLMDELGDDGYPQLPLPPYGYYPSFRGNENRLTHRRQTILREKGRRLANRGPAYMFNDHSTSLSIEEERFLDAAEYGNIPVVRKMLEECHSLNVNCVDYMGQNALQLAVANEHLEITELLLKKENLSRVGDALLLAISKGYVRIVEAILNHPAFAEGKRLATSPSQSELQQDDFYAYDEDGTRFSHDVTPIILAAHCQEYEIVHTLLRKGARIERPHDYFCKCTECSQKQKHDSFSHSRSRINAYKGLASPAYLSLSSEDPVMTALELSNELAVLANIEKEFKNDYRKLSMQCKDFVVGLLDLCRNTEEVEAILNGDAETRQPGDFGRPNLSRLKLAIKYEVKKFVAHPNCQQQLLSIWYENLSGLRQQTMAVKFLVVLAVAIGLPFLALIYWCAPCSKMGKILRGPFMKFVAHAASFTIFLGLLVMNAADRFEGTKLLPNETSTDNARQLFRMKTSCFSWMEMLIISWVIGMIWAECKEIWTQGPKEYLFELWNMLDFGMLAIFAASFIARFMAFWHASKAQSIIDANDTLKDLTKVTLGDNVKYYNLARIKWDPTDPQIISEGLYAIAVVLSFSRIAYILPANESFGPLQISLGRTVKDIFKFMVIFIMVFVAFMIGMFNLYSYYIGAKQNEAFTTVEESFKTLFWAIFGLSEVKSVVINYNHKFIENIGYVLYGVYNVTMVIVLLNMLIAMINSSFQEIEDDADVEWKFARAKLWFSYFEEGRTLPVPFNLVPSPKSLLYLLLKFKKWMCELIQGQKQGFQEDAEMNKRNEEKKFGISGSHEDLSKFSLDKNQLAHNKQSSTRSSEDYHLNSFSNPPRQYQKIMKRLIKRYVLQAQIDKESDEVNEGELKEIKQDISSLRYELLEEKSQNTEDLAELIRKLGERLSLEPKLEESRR

For this assay, the target named is Short transient receptor potential channel 6 (Mus musculus) (UniProt Q61143). The assay can be described thus: mouse TRPC6 channel blockers, analog testing – HEK293 cells, membrane potential dye, single concentration, selectivity assay for selective TRPC4 inhibitor project, SAR follow-up (AID 492981). The following applies: membrane potential dye fluorescence, at 10 µM, active compounds read high. In short, it runs like this:
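assay system = HEK293 cells expressing mouse TRPC6 channel | probe or stimulus = ECmax acetylcholine | incubation = 45 min dye loading, 110 s compound preincubation | detection = membrane potential dye fluorescence, kinetic | read-out basis = percent inhibition of integrated fluorescence ratio, normalized to positive controls | replicates = at least duplicate wells per compound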
As usually defined, the inhibition is the change of the read-out against control, counted positive when it falls. On to `Cc1cc(N2CCC(C)CC2)nc2ccccc12`, for which the inhibition is 13.6% (inactive). Take `c1ccc(-c2cc(N3CCCCC3)nc3ccccc23)cc1`: the inhibition is 19.4% (inactive). With `COc1ccccc1N1CCN(c2cc(C)c3ccccc3n2)CC1`, the inhibition was 11.7% (inactive). For the molecule `Cc1cc(N2CCCC2)nc2ccccc12`, the inhibition was 57.9%.

In the case of `CCc1ccc2nc(N3CCCCC3)cc(C)c2c1`, the inhibition was 13.6% (inactive).

Turning to `Cc1ccnc(N2CCCCC2)n1`, the inhibition was -9.81% (inactive). Next, `Cc1ccnc(N2CCCCC2)c1`: -2.93% (inactive); `COCCN(C)c1cc(C)c2ccccc2n1`: 22.2% (inactive); `Cc1cc(N(C)CCN(C)C)nc2ccccc12`: 18.1% (inactive). Next, `Cc1cc(N2CCOc3ccccc32)nc2ccccc12`: 13.7% (inactive). Turning to `CCN(CC)c1cc(C)c2ccccc2n1`, the inhibition was 9.79% (inactive). Next, `Cc1cc(N2CCCC2)nc2c(C)cccc12`: 33.9% (inactive); `FC(F)(F)c1cc(N2CCCCC2)nc2ccccc12`: -6.62% (inactive); `Cc1cc(N2CCOCC2)nc2ccccc12`: 2.35% (inactive). Turning to `Cc1cc(N2CC(C)CC(C)C2)nc2ccccc12` (stereo not drawn), the inhibition is 16.4% (inactive).

On to `Cc1cc(N2CCNCC2)nc2ccccc12`, for which the inhibition is 37.2%. With `FC(F)(F)c1cc(N2CCCC2)nc2ccccc12`, the inhibition is 11.5% (inactive). Next, `Cc1cc(N2CCN(c3ccccc3C#N)CC2)nc2ccccc12`: 0.71% (inactive); `Cc1ccnc(N2CCCC2)c1`: -27.6% (inactive); `Cc1cc(N2CCCCC2)nc2ccc(F)cc12`: 3.78% (inactive).

Turning to `Cc1cc(N2CCN(c3ncccn3)CC2)nc2ccccc12`, the inhibition is 6.28% (inactive). With `Cc1cc(N2CCN(CC3CCCO3)CC2)nc2ccccc12` (stereo not drawn), the inhibition is 14.3% (inactive). Take `Cc1cc(N2CCCCC2)nc2c(C)cccc12`: the inhibition was 3.23% (inactive). Next, `Cc1cc(N2CCCC(O)C2)nc2ccccc12` (stereo not drawn): 26.7%; `Cc1ccnc(N2CCCC2)n1`: -6.71% (inactive); `c1ccc(-c2cc(N3CCCC3)nc3ccccc23)cc1`: 2.24% (inactive).

As to `Cc1cc(N2CCN(C)CC2)nc2ccccc12`, the inhibition is 2.9% (inactive). Next, `Cc1cc(N2CCC[C@@H]2C)nc2ccccc12`: 47.6%; `Cc1ccc2nc(N3CCCCC3)cc(C)c2c1`: 37.5% (inactive).

Regarding `Cc1cc(N2CCN(c3ccncc3)CC2)nc2ccccc12`, the inhibition is 61.2%. Turning to `Cc1cc(N2CCC(N3CCOCC3)CC2)nc2ccccc12`, the inhibition is 44.8%. As to `COc1ccc(N2CCN(c3cc(C)c4ccccc4n3)CC2)cc1`, the inhibition is 15.5% (inactive). Under `Cc1cc(N2CCCCC2)nc2ccccc12` stands 42.7%.
